These entries were drawn from the full list.
Apaf1 activ = activates human Apaf-1 apoptosome; activity change, negative = activation, % at 20 µM; O14727; actives 0.31% (n = 330,000); Apaf-1 apoptosome caspase-3 activation, DEVD-Rh110 fluorescence; stronger effect = lower value;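 active means activity change at or below -40% at 20 µM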
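System: Reconstituted apoptosome of Apaf-1, cytochrome c, caspase-9, procaspase-3 | Reagent: dATP, cytochrome c, and (Z-DEVD)2-Rh110 caspase-3 substrate | Times: 30 min compound preincubation and 50 min reaction, both room temperature | Detection: Caspase-3-released Rh110 fluorescence, 540 nm emission, 480 nm excitation | Measure: Caspase-3 activity via Apaf-1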
Rh110 interf act = counter-screen for Apaf-1 activators: fluorescence interference. shares compounds with Apaf1 activ. Rh110 fluorescence interference, quenched caspase reaction, Ex480/Em540. fluorescence interference (activity change), % at 20 µM, hits read low. 980 tested, under 10 active. AID 504616;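 active means mean activity change at or below -40% when tested at 20 µM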
Apaf-1 act conf2 = confirmation of human Apaf-1 activators. reconstituted apoptosome caspase-3 activity, DEVD-Rh110 fluorescence; stronger effect = lower value. activity change, negative = activation, % at 20 µM. AID 504617. actives 5% (n = 980). shares compounds with Apaf1 activ;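 active means mean activity change at or below -40%, meaning activation of 40% or more, at 20 µM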
Numbers without * were called inactive.

SMILES	Apaf1 activ	others
[O-][n+]1cccc2c(Br)cc(Br)c(O)c21	73
O=C(O)c1cc(O)c2c(c1)[C@@H]([C@H]1c3cc(C(=O)O)cc(O)c3C(=O)c3c(O[C@@H]4O[C@H](CO)[C@@H](O)[C@H](O)[C@H]4O)cccc31)c1cccc(O[C@@H]3O[C@H](CO)[C@@H](O)[C@H](O)[C@H]3O)c1C2=O	99
CN(C)CCCN(C(=O)c1ccc(C(=O)c2ccccc2)cc1)c1nc2cc3c(cc2s1)OCO3	60
O=C(CO/N=C/c1ccc(OC(F)F)cc1)NC1CCCC1	-453*	Rh110 interf act=2;Apaf-1 act conf2=11
CCOC(=O)c1c(C)oc2c1c(C=NCCC(=O)O)c(O)c1ccccc12	81
CCN1CCCC1CNC(=O)c1cc2c(-c3ccc(Cl)cc3)nn(C)c2s1 (stereo unspecified)	49
CCc1cc2c(NCc3ccco3)ncnc2s1	-110*	Rh110 interf act=0;Apaf-1 act conf2=2
COc1ccc(-n2nc3cc(N)c(Br)cc3n2)cc1	69
O=C(C[C@H]1C[C@H](C(=O)N2CCOCC2)[C@@]2(CCC3CCCC3)c3[nH]c4ccc(Cl)cc4c3CCN2C1=O)NCCCn1ccnc1	58
COc1cc(/C=C2/C(=O)N(c3cccc(Br)c3)N=C2C)cc(OC)c1O	82
CCC(C)Sc1ccc(-c2nc3cnccn3c2NC2CCCCC2)cc1 (stereo unspecified)	45
CCN1/C(=C/c2ccc3cc(C)ccc3[n+]2CC)Sc2ccc3sccc3c21	62
Cc1cc(C)nc(NS(=O)(=O)c2ccc(N)cc2)n1	-3
CN1CCN(CCCN2c3ccccc3Sc3ccc(Cl)cc32)CC1	54
NS(=O)(=O)Cc1noc2ccccc12	-79*	Rh110 interf act=-4;Apaf-1 act conf2=7
O=C(Nc1ccccc1)c1ccc2nc(-c3ccco3)c(-c3ccco3)nc2c1	60
Cc1c(/C(O)=C2/C(=O)C(=O)N(CCN3CCOCC3)C2c2cccs2)cnn1-c1ccccc1 (stereo unspecified)	-424*	Rh110 interf act=17;Apaf-1 act conf2=16
CC(=O)N1CCn2c3c(c(=O)c4cc(C)ccc42)CCC31 (stereo unspecified)	73
CN1CCN(CCCN2c3ccccc3Sc3ccc(C(F)(F)F)cc32)CC1	54
CN1CCN(C2Cc3cc(F)ccc3Sc3ccc(Cl)cc32)CC1 (stereo unspecified)	-78*	Rh110 interf act=7;Apaf-1 act conf2=7
CC(C)OP(=O)(OC(C)C)C(Nc1ccccn1)c1ccc(F)cc1 (stereo unspecified)	55
COc1cc2nc(Nc3ccc(C)c(Cl)c3)nc(N)c2cc1OC	45
CCc1ccc2[nH]c(C(=O)Nc3ccc(Br)c(C)n3)cc2c1	-484*	Rh110 interf act=3;Apaf-1 act conf2=13
O=[N+]([O-])c1ccc(-c2ccc(C=Nc3cccc4ccccc34)o2)cc1	46
CCOC(=O)C1=C(COCCN)NC(C)=C(C(=O)OC)C1c1ccccc1Cl (stereo unspecified)	40
SMILES	Apaf1 activ	others
O=C(O)CC1S/C(=N/N=C/c2ccc(-c3ccc(Cl)cc3[N+](=O)[O-])o2)NC1=O (stereo unspecified)	52
C#CCOCCOCCOCCNc1nc(N2CCOCC2)nc(N2CCN(C(=O)CCCCCCCCCCNC(=O)[C@H](CO)n3cc(CCCCCN)nn3)CC2)n1	44
CCCCCc1ccc(OCCCC[n+]2ccccc2)c(CCCCC)c1	59
Cc1ccc(C(=O)c2c3ccc(N)cc3nn2CCC(N)=O)cc1	82
CCC[C@@H](CN1CCC[C@H]1CN1C(N)=NC[C@H]1CC(C)C)N1C[C@@H](Cc2ccccc2)N(CCCC2CCCC2)C1=N	59
CC(=O)OCC(=O)[C@@]1(O)CC[C@H]2[C@@H]3CCC4=CC(=O)CC[C@]4(C)[C@H]3[C@@H](O)C[C@@]21C	-4
CCOC(=O)c1cnc2ccc(C)cc2c1Nc1ccc(N2CCOCC2)cc1	41
NC(=O)C1(N2CCCCC2)CCN(C(=S)Nc2cccc(Cl)c2)CC1	-43*	Rh110 interf act=1;Apaf-1 act conf2=14
FC(F)(F)C1=Nc2cccc3cccc(c23)N1	66
CCCN1CCCc2cc(CN)ccc21	84
c1ccc(-c2nc(C3CCCCC3)no2)cc1	-154*	Rh110 interf act=3;Apaf-1 act conf2=0
Cc1ccc(NC(=S)Nc2cccc3cnccc23)cc1	96
COCCN1C(=S)N[C@@H](c2cccc(F)c2)C(C(=O)OC)=C1C	57

High-throughput results from PubChem.
